The subject of assay [1] is Tumor Cell line. Nature of the assay: In vitro anticancer activity against cultured 60 human tumor cell lines. Type of assay: functional. In a few lines:
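NCI screen panel of about 60 human tumor cell lines from nine tissue types. GI50 is the concentration causing 50% growth inhibition, reported as the mean-graph midpoint (mean of the individual cell-line GI50 values).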

Assay [2] has as its system Nucleic Acid. Nature of the assay: Compound was tested on efficacy of Cross-Linking of pBR322 DNA, acid at 40 uM. It counts as functional. In a few lines:
(§1)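 The 3'-³²P-labeled, EcoRI-linearized pBR322 DNA was incubated with drug in 10 mM sodium phosphate, pH 4, aerobically for 2 h with no reductant. It was heat-denatured in DMSO strand-separation buffer and separated on 1% agarose, and percent cross-linked DNA was quantified by phosphorimaging.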

For assay [3], the system named is Nucleic Acid. Nature of the assay: Concentration of compound required for cross linking 50% of pBR322 DNA, Na2S2O4. It counts as functional. In a few lines: (§2)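 pBR322 DNA linearized with EcoRI and 3'-end labeled with α-³²P-dATP by Klenow. About 100 ng was mixed with drug at various concentrations in 10 mM sodium phosphate/1 mM EDTA, pH 7.5, argon-deaerated, then reduced with dithionite for 45 min at room temperature. It was then denatured in 30% DMSO strand-separation buffer at 90 °C for 5 min, run on 1% agarose, and the cross-linked fraction quantified by phosphorimaging.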

The subject of assay [4] is Nucleic Acid. Nature of the assay: Apparent binding constant against calf thymus DNA was determined. It counts as nucleic-acid assay. To be noted: Bos taurus.
Assay [5] concerns Nucleic Acid. Nature of the assay: Concentration of compound required for cross linking 50% T-7 DNA, Acid. Type of assay: functional. Summed up: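 T-7 coliphage DNA (100 μM) with drug at 5–200 μM in citrate phosphate buffer, 10 mM Na+, pH 4.0, incubated aerobically 4 h. Diluted into 5 mM Tris/0.5 mM EDTA pH 8.0 with 100 nM Hoechst 33258; fluorescence (ex 355/em 460 nm) read before and after heat denaturation (95 °C, 5 min), ice chill and room-temperature renaturation. Cross-linked fraction computed against drug-free controls; ICL50 = drug concentration giving 50% cross-linked DNA.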

Assay [6] deals with Nucleic Acid. Put plainly: Concentration of compound required for cross linking 50% of T-7 DNA, Na2S2O4. It counts as functional. In a few lines:
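T-7 coliphage DNA (100 μM) with drug at 0.5–15 μM in 0.015 M Tris·HCl, pH 7.4, was deaerated and given a 10-fold molar excess of Na₂S₂O₄ for 60 min under argon. Hoechst 33258 (100 nM) fluorescence (ex 355/em 460 nm) was read before and after heating at 95 °C and chilling. Cross-linked fraction was taken relative to a drug-free control; ICL50 is the concentration giving 50% cross-linked DNA.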

In assay [7] the test system is Nucleic Acid. Nature of the assay: Concentration of compound required for cross linking 5% of tyrT DNA, Na2S2O4. It counts as functional. Summed up:
(§3)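 The 5'-³²P-labeled 162-bp tyrT DNA fragment (10 ng) was mixed with drug at various concentrations in Tris/EDTA buffer and deaerated with nitrogen. Dithionite was added from a 50 mM stock, and the mix was kept on ice in the dark for 1 h. After ethanol precipitation it was denatured at 94 °C for 4 min and run on an 8% denaturing polyacrylamide gel; cross-linked species were quantified by phosphor screen.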

Assay [8] concerns Nucleic Acid. Put plainly: Concentration of compound required for cross linking 50% of tyrT DNA, Na2S2O4. It counts as functional. Summed up: as §3
Assay [9] has as its system Nucleic Acid. Nature of the assay: Concentration of compound required for cross linking 50% of T-7 DNA, Acid. Type of assay: functional. Summed up: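 T-7 coliphage DNA was incubated with drug at 5–200 μM in citrate phosphate, 10 mM Na⁺, pH 4.0, aerobically for 4 h. The cross-linked fraction came from Hoechst 33258 fluorescence (ex 355/em 460 nm) read before and after a 95 °C heat and ice chill, relative to a drug-free control; ICL50 is the drug concentration giving 50% cross-linking.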

Assay [10] deals with Nucleic Acid. Nature of the assay: Compound was tested on efficacy of Cross-Linking of tyrT DNA, acid at >400 uM. It counts as functional. In a few lines:
(§4)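 The labeled 162-bp tyrT DNA fragment was incubated with drug in citrate phosphate, pH 4.0, aerobically for 2 h. It was ethanol-precipitated, denatured at 94 °C for 4 min, and resolved on an 8% denaturing polyacrylamide gel at about 55 °C; cross-linked bands were detected by phosphor screen.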

For assay [11], the system named is Nucleic Acid. Nature of the assay: Compound was tested on efficacy of Cross-Linking of pBR322 DNA, acid at 1 uM. It counts as functional. Summed up: as §1
For assay [12], the system named is Nucleic Acid. Put plainly: Compound was tested on efficacy of Cross-Linking of tyrT DNA, acid at a concentration 400 uM. It counts as functional. Summed up: as §4
Assay [13] has as its system Nucleic Acid. Nature of the assay: Compound was tested on efficacy of Cross-Linking of pBR322 DNA, Na2S2O4. It counts as functional. In a few lines:
as §2

As usually defined, the GI50 is the concentration at which growth is held to half of that of the control. The low end stands for more potent growth inhibition, the high end for less potent growth inhibition. Take `CO[C@@]12[C@H](COC(N)=O)C3=C(C(=O)C(C)=C(NCCCCCCCCCCCCNC4=C(C)C(=O)C5=C(C4=O)[C@@H](OC(N)=O)[C@@]4(OC)[C@H]6N[C@H]6CN54)C3=O)N1C[C@@H]1N[C@@H]12`: halving of growth in assay [1] (GI50) required 4.47 µM. Besides, in assay [2], the Cross linking is 10%. Also, the ICL50 in [3] came to 1.7 µM.

Take `CO[C@@]12[C@H](COC(N)=O)C3=C(C(=O)C(C)=C(N)C3=O)N1C[C@@H]1N[C@@H]12` [MITOMYCIN]: the K app in assay [4] worked out at 17000 M⁻¹. Moreover, in assay [1], the GI50 is 0.832 µM. For the same molecule, the ICL50 was more than 200 µM in assay [5], 10 µM in assay [6] and “Infinity” in assay [8]. In assay [7], this molecule came in with an ICL5 of 55 µM.

The term inhibition denotes the change of the read-out against control, counted positive when it falls. Read a low inhibition as little suppression. For `CO[C@@]12[C@H](COC(N)=O)C3=C(C(O)=C(C)/C(=N\CCCN(C)CCC/N=C4/C(=O)C5=C(C(O)=C4C)N4CC6NC6[C@]4(OC)[C@@H]5COC(N)=O)C3=O)N1C[C@@H]1N[C@@H]12` (some centres not stated), the K app in assay [4] was determined as 80000 M⁻¹. For the same molecule, in [1], the concentration for 50% growth inhibition (GI50) was 2.51 µM. Further, the ICL50 in [9] stood at 20 µM; in assay [6], 1.5 µM; in assay [8] it was 150 µM; in [3], 0.5 µM. In assay [10], this molecule registered a Cross linking of 1.8%. Also, the ICL5 in [7] was 10 µM. This molecule also registered an inhibition in [11] of 10%.

For the molecule `CO[C@@]12[C@H](COC(N)=O)C3=C(C(=O)C(C)=C(NCCCCNC4=C(C)C(=O)C5=C(C4=O)[C@@H](OC(N)=O)[C@@]4(OC)[C@H]6N[C@H]6CN54)C3=O)N1C[C@@H]1N[C@@H]12`, the K app in assay [4] came out at 50000 M⁻¹. The same molecule gave a 50% growth inhibitory concentration (GI50) in assay [1] of 69.2 µM. The ICL50 was more than 200 µM in assay [9], 2.6 µM in assay [6], “Infinity” in assay [8] and 3.8 µM in assay [13]. The Cross linking is 0.6% in assay [12] and less than 10% in assay [2]. In [7], the ICL5 is 20 µM.
